Tests used:
[1] = Drug metabolism in human liver microsomes assessed as compound level by measuring LC-MS area of metabolite-M1 at 3 uM in presence of NADPH incubated for 60 mins by UPLC-UV/QTOF MS analysis; assay type: ADME, Microsome; conditions: 1 h
Method in brief: (§1)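 Each incubation held liver microsomes (human, monkey, dog, rat or mouse) at 0.5 mg/mL with 3.0 μM compound in 100 mM potassium phosphate, pH 7.4. After 3 min prewarming at 37 °C, the reaction was started with 1 mM NADPH. It was stopped at 60 min with ice-cold acetonitrile. Parent remaining and metabolites were judged from relative UV area.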

Hepatitis B virus [2] = assay: Antiviral activity against Hepatitis B virus assessed as reduction in HBV DNA-free capsid formation; assay type: functional, organism-based
[3] = Toxicity in human HepG2.2.15 cells; assay type: cell-based, HepG2 2.2.15
Method in brief: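 HepG2.2.15 cells seeded at 4 × 10³ cells/well and exposed to a range of compound concentrations for 8 days. MTT (final 2.5 mg/mL) was added for 1 h at 37 °C, then cells were lysed in 10% SDS/50% DMF, pH 7.2. OD was read at 570 nm and % cell death calculated. CC50 is the mean ± SD of at least two independent determinations.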

[4] = Half life in Sprague-Dawley rat at 20 mg/kg, po dosed as single administration; assay type: ADME, organism-based; conditions: in vivo
[5] = Cmax in Sprague-Dawley rat at 20 mg/kg, po dosed as single administration; assay type: ADME, organism-based; set-up: dose 20 mg/kg, route oral; conditions: in vivo
[6] = AUC (0 to t) in Sprague-Dawley rat at 20 mg/kg, po dosed as single administration; assay type: ADME, organism-based; conditions: in vivo
[7] = Half life in Sprague-Dawley rat at 2 mg/kg, iv dosed as single administration; assay type: ADME, organism-based; conditions: in vivo
[8] = AUC (0 to t) in Sprague-Dawley rat at 2 mg/kg, iv dosed as single administration; assay type: ADME, organism-based; conditions: in vivo
[9] = Retention time of the compound by […]; assay type: physicochemical
[10] = Drug metabolism in monkey liver microsomes assessed as compound level by measuring LC-MS area at 3 uM in presence of NADPH incubated for 60 mins by UPLC-UV/QTOF MS analysis; assay type: ADME, Macaca mulatta, Microsome; conditions: rhesus monkey, 1 h; method in brief: as §1
[11] = Drug metabolism in monkey liver microsomes assessed as compound level by measuring LC-MS area of metabolite-M1 at 3 uM in presence of NADPH incubated for 60 mins by UPLC-UV/QTOF MS analysis; assay type: ADME, Macaca mulatta, Microsome; conditions: rhesus monkey, 1 h; method in brief: as §1
[12] = Drug metabolism in dog liver microsomes assessed as compound level by measuring LC-MS area at 3 uM in presence of NADPH incubated for 60 mins by UPLC-UV/QTOF MS analysis; assay type: ADME, Canis lupus familiaris, Microsome; conditions: 1 h; method in brief: as §1
[13] = Drug metabolism in dog liver microsomes assessed as compound level by measuring LC-MS area of metabolite-M1 at 3 uM in presence of NADPH incubated for 60 mins by UPLC-UV/QTOF MS analysis; assay type: ADME, Canis lupus familiaris, Microsome; conditions: 1 h; method in brief: as §1
[14] = Drug metabolism in rat liver microsomes assessed as compound level by measuring LC-MS area at 3 uM in presence of NADPH incubated for 60 mins by UPLC-UV/QTOF MS analysis; assay type: ADME, Microsome; conditions: 1 h; method in brief: as §1
[15] = Drug metabolism in mouse liver microsomes assessed as compound level by measuring LC-MS area of metabolite-M1 at 3 uM in presence of NADPH incubated for 60 mins by UPLC-UV/QTOF MS analysis; assay type: ADME, Microsome; conditions: 1 h; method in brief: as §1
[16] = Drug metabolism in human liver microsomes assessed as compound level by measuring UV-area of metabolite-M1 at 3 uM in presence of NADPH incubated for 60 mins by UPLC-UV/QTOF MS analysis; assay type: ADME, Microsome; conditions: 1 h; method in brief: as §1
[17] = Drug metabolism in monkey liver microsomes assessed as compound level by measuring UV-area at 3 uM in presence of NADPH incubated for 60 mins by UPLC-UV/QTOF MS analysis; assay type: ADME, Macaca mulatta, Microsome; conditions: rhesus monkey, 1 h; method in brief: as §1
[18] = Drug metabolism in monkey liver microsomes assessed as compound level by measuring UV-area of metabolite-M1 at 3 uM in presence of NADPH incubated for 60 mins by UPLC-UV/QTOF MS analysis; assay type: ADME, Macaca mulatta, Microsome; conditions: rhesus monkey, 1 h; method in brief: as §1
[19] = Drug metabolism in dog liver microsomes assessed as compound level by measuring UV-area of metabolite-M1 at 3 uM in presence of NADPH incubated for 60 mins by UPLC-UV/QTOF MS analysis; assay type: ADME, Canis lupus familiaris, Microsome; conditions: 1 h; method in brief: as §1
[20] = Drug metabolism in rat liver microsomes assessed as compound level by measuring UV-area at 3 uM in presence of NADPH incubated for 60 mins by UPLC-UV/QTOF MS analysis; assay type: ADME, Microsome; conditions: 1 h; method in brief: as §1
[21] = Drug metabolism in rat liver microsomes assessed as compound level by measuring UV-area of metabolite-M1 at 3 uM in presence of NADPH incubated for 60 mins by UPLC-UV/QTOF MS analysis; assay type: ADME, Microsome; conditions: 1 h; method in brief: as §1
[22] = Drug metabolism in mouse liver microsomes assessed as compound level by measuring UV-area at 3 uM in presence of NADPH incubated for 60 mins by UPLC-UV/QTOF MS analysis; assay type: ADME, Microsome; conditions: 1 h; method in brief: as §1
[23] = Drug metabolism in mouse liver microsomes assessed as compound level by measuring UV-area of metabolite-M1 at 3 uM in presence of NADPH incubated for 60 mins by UPLC-UV/QTOF MS analysis; assay type: ADME, Microsome; conditions: 1 h; method in brief: as §1
[24] = Drug metabolism in human liver microsomes at 3 uM in presence of NADPH incubated for 60 mins by UPLC-UV/QTOF MS analysis relative to control; assay type: ADME, Microsome; conditions: read-out: Drug metabolism; method in brief: as §1
[25] = Drug metabolism in monkey liver microsomes at 3 uM in presence of NADPH incubated for 60 mins by UPLC-UV/QTOF MS analysis relative to control; assay type: ADME, Macaca mulatta, Microsome; conditions: rhesus monkey, read-out: Drug metabolism; method in brief: as §1
[26] = Drug metabolism in mouse liver microsomes at 3 uM in presence of NADPH incubated for 60 mins by UPLC-UV/QTOF MS analysis relative to control; assay type: ADME, Microsome; method in brief: as §1
[27] = Drug level in Sprague-Dawley rat liver at 20 mg/kg, po dosed as single administration measured up to 24 hrs; assay type: ADME, organism-based; conditions: in vivo
[28] = Drug level in CD1 mouse liver at 20 mg/kg, po dosed as single administration measured up to 24 hrs; assay type: ADME, organism-based; conditions: in vivo
Method in brief: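 ICR (CD-1) mice were dosed orally at 20 mg/kg. At set times (1, 3, 8 and 24 h), blood was taken from the heart and portal vein under isoflurane anesthesia and spun to plasma. Livers were removed after portal vein perfusion, rinsed in saline, weighed and homogenized in saline (5 mL/g). Samples were analysed by UPLC–MS/MS in positive electrospray mode.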

[29] = Cytotoxicity in human HepG2.2.15 cells assessed as reduction in cell viability incubated for 8 days by MTT assay; assay type: cell-based, HepG2 2.2.15
Method in brief: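 This was run in the same 8-day HepG2.2.15 cultures. After the medium was removed, MTT was added (final 2.5 mg/mL) for 1 h at 37 °C. Cells were lysed in 10% SDS/50% DMF, pH 7.2, and OD was read at 570 nm to give % cell death. CC50 was averaged with SD from at least two independent determinations.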

Hepatitis B virus [30] = assay: Antiviral activity against HBV infected in human HepG2.2.15 cells assessed as reduction in cytoplasmic HBV-DNA replication incubated for 8 days by real-time PCR analysis; assay type: functional, organism-based; conditions: HepG2 2.2.15, 192 h

Structure (SMILES): Cc1cc(-c2ccc(F)nc2F)nn(Cc2ccc(Cl)cc2)c1=O
- Activity [1]: 2.64 ×10³ No_unit
- IC50 (Hepatitis B virus [2]): 0.087 µM
- CC50 [3]: 90.6 µM
- half-life [4]: 2.96 h
- Cmax [5]: 352 ng/mL
- AUC(0-t) [6]: 1100 ng·h/mL
- t1/2 [7]: 2.03 h
- AUC(0-t) [8]: 428 ng·h/mL
- Retention_time [9]: 7.3 min
- Activity [10]: 5.42 ×10³ No_unit
- Activity [11]: 8.3 ×10³ No_unit
- Activity [12]: 3.09 ×10³ No_unit
- Activity [13]: 5.97 ×10³ No_unit
- Activity [14]: 7.4 ×10³ No_unit
- Activity [15]: 10.3 ×10³ No_unit
- Activity [16]: 51.3 ×10³ No_unit
- Activity [17]: 34.1 ×10³ No_unit
- Activity [18]: 113 ×10³ No_unit
- Activity [19]: 84.6 ×10³ No_unit
- Activity [20]: 44.8 ×10³ No_unit
- Activity [21]: 56.7 ×10³ No_unit
- Activity [22]: < 5 ×10³ No_unit
- Activity [23]: 117 ×10³ No_unit
- metabolised at 1 h, 3 µM [24]: 34%
- metabolised at 1 h, 3 µM [25]: 73%
- metabolised at 1 h, 3 µM [26]: > 95%
- Drug uptake [27]: Not Active
- Drug uptake [28]: Not Active
- CC50 at 192 h [29]: 83.8 µM
- IC50 (Hepatitis B virus [30]): 0.098 µM
